CHRM5 antagonist: human M5 muscarinic receptor antagonists, primary screen, CHO cells, Fluo-8 calcium fluorescence; inhibition, % at 3 µM; CHO-hM5 cells, ACh EC80; 0.59% of 360,000 active; Muscarinic acetylcholine receptor M5 (Homo sapiens), P08912;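 active = inhibition above a per-plate cutoff, the mean of that plate's test compounds plus 3 SD, cut at about 27% in these data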;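 note: 0% = acetylcholine EC80 with DMSO and 100% = DMSO without agonist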
CHRM4 antagonist: human M4 muscarinic receptor antagonists, primary screen, CHO cells, Fluo-8 calcium fluorescence; CHO-hM4 cells, ACh EC80; AID 624125, 2012; Muscarinic acetylcholine receptor M4 (Homo sapiens), P08173; 0.73% of 360,000 active; inhibition, % at 3 µM;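 active = inhibition above its plate's cutoff, the mean inhibition of sample wells plus 3 SD, cut at about 27% in these data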;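 note: 0% = acetylcholine EC80 with DMSO and 100% = DMSO without agonist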
Target sequence (P08173 whole entry, looked up): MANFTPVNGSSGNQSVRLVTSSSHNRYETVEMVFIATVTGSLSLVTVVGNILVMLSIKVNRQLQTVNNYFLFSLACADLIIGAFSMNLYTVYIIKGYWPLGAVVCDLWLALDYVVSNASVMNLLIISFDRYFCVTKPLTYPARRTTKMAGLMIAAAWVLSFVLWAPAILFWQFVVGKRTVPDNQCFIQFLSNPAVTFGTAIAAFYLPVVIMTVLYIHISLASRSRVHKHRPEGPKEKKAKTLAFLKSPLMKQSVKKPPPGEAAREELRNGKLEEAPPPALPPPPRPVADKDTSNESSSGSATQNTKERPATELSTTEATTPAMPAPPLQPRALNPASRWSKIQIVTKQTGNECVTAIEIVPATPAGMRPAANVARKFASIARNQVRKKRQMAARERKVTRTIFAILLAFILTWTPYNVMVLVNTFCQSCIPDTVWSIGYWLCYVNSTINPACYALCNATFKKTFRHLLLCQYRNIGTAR
CHRM4 PAM: human M4 muscarinic receptor positive allosteric modulators, primary screen, CHO-K1 cells, Fluo-8 calcium fluorescence | Muscarinic acetylcholine receptor M4 (Homo sapiens), P08173 | CHO-K1 hM4/Gqi5, ACh EC20; 0% = ACh EC20, 100% = maximal ACh | activation, % at 3 µM | 0.4% of 360,000 active;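 active = activation above its plate's cutoff, the mean activation of sample wells plus 3 SD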
CHRM5 PAM: human M5 muscarinic receptor positive allosteric modulators, primary screen, CHO-K1 cells, Fluo-8 calcium fluorescence; AID 624038, 2012; activation, % at 3 µM; Muscarinic acetylcholine receptor M5 (Homo sapiens), P08912; 0.3% of 360,000 active; CHO-K1 hM5, ACh EC20 PAM; 0% = ACh EC20, 100% = ACh EC100;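 active = activation above the run cutoff, the mean activation of all test compounds plus 3 SD, cut at about 18% in these data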
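Measured by: Fluo-8 calcium fluorescence; material: human M5 receptor in CHO-K1 cells; schedule: Post-acetylcholine fluorescence recording 140 s; benchmarks: low control EC20 acetylcholine (0%), high control EC100 acetylcholine (100%); read-out: Max/basal fluorescence ratio as % of EC20–EC100 ACh window; compound: single dose, 3 µM nominal final test concentration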
M4 ag: human M4 muscarinic receptor agonists, primary screen, CHO-K1 cells, Fluo-8 calcium fluorescence | CHO-K1 hM4/Gqi5; vehicle 0%, full acetylcholine response 100% | activation, % at 3 µM | 0.14% of 360,000 active;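 active = activation above the run mean over all test wells plus 3 SD, cut at about 32% in these data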;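 note: peak over basal fluorescence ratio per well then scaled between controls; 0% = DMSO wells and 100% = acetylcholine at EC100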
CHRM5 agonist: human M5 muscarinic receptor agonists, primary screen, CHO-K1 cells, Fluo-8 calcium fluorescence; Muscarinic acetylcholine receptor M5 (Homo sapiens), P08912; CHO-K1 hM5 cells; 0% DMSO wells, 100% maximal acetylcholine response; activation, % at 3 µM; 0.19% of 360,000 active;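 active = activation above the run's mean over test compounds plus 3 SD, cut at about 23% in these data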;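 note: signal is peak over basal fluorescence ratio across the kinetic read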
* marks the source's active call; other numbers are inactive results. Most compounds without a hit are left out; they make up all but 1.9% or so of the library.

SMILES	CHRM5 antagonist	CHRM4 antagonist	CHRM4 PAM	CHRM5 PAM	M4 ag	CHRM5 agonist
COC(=O)CNC(=O)CSc1ccccn1	2.6	1.1	-1.7	3.6	0.9	2.3
COc1ccc(C(=O)Oc2ccc3ccc(=O)oc3c2)cc1	2.3	-16.2	3.0	-4.3	7.6	-2.4
CC(C)Cc1ccc(-c2cc(=O)[nH][nH]2)cc1	28.3*	4.9	-10.0	-12.7	19.5	-1.8
COC(=O)c1ccc(OCC2c3cc(OC)c(OC)cc3CCN2C(=O)c2ccco2)cc1 (centres undefined)	17.1	29.7*	-13.6	-15.3	21.5	2.1
O=C(CNC(=O)c1ccccc1F)N/N=C/c1cn[nH]c1-c1ccccc1	28.9*	17.2	-12.2	-20.6	2.6	-9.3
O=C(O)C1=C(C(=O)Nc2cccc(C(F)(F)F)c2)CCCC1	2.4	-21.8	11.9	0.4	-0.5	-4.5
CCCN1CCN(C(=O)c2cc3c(s2)-c2ccccc2OC3)CC1	-0.6	-1.7	2.3	0.3	2.7	-1.3
CC(C)Cc1ccc(C(C)C(=O)Nc2cccnc2)cc1 (centres undefined)	14.6	12.7	-18.7	-14.7	26.8	32.1*
Cc1ccc(C)c(OCCC(=O)OCC(=O)NCCNC(=O)COC(=O)CCOc2cc(C)ccc2C)c1	34.5*	38.5*	-15.0	-31.4	27.0	7.7
CCCCNC(=O)C1(C)CCC(=O)N1c1cc(C(C)(C)C)nn1C (centres undefined)	2.5	-10.7	6.5	-4.7	0.7	2.2
CC(=O)C1=C(O)C(=O)N(c2cc(C(C)(C)C)on2)C1c1ccc(Br)cc1 (centres undefined)	-0.2	-1.3	30.2*	6.2	-0.4	3.1
C=C1CC2C(CCC3(C)C2CCC3(O)C(C)=O)C2(C)CCC(=O)C=C12 (centres undefined)	-6.0	3.9	-4.7	3.4	1.1	-1.6
CC(=O)c1ccc(N2CCN(CC(O)COC(c3ccccc3)c3ccccc3C)CC2)cc1 (centres undefined)	31.7*	81.0*	-23.2	-16.2	12.5	-5.8
Cc1ccccc1OCC(=O)Nc1ccc(S(=O)(=O)Nc2onc(C)c2C)cc1	-13.8	-21.4	-0.3	22.0*	0.2	1.8
Cc1csc(NC(=O)C2CCN(S(=O)(=O)c3ccc4c(c3)oc(=O)n4C)CC2)n1	-0.4	-15.0	1.3	-4.1	7.1	2.4
CC(NC(=O)c1ccc([N+](=O)[O-])o1)C1CC2CCC1C2 (centres undefined)	3.5	-1.4	-2.2	4.6	0.2	1.0
NS(=O)(=O)c1cccc(NC(=O)COC(=O)CC2CC3CCC2C3)c1 (centres undefined)	-16.6	-14.2	13.5	-6.8	3.6	0.6
CCN(CC)S(=O)(=O)c1ccc(C(=O)NCC(c2cccs2)N2CCOCC2)cc1 (centres undefined)	-4.0	39.0*	-15.5	4.2	-0.6	1.3
Cc1ccc(S(=O)(=O)N2[C@H](CC(=O)Oc3ccccc3)OC[C@@H]2C(C)C)cc1	-6.7	-19.5	-3.5	-4.4	2.3	-3.1
Cc1ccccc1CN1C(=O)CN(S(C)(=O)=O)CC1(C)C(=O)Nc1ccc2c(c1)OCCO2 (centres undefined)	-5.9	-20.8	1.3	7.6	2.6	3.4
O=C(c1ccc(F)cc1)N1CCCN(c2nc(-c3ccccc3)ns2)CC1	-12.9	-11.1	-3.8	19.6*	2.3	6.3
CCn1nc(C(=O)OCC(=O)N2CC(=O)Nc3ccccc32)c2ccccc2c1=O	-5.8	-5.6	22.5*	4.8	-0.3	-1.4
Cc1ccc(C)c(OC(=O)C2CSC3(C)CCC(=O)N23)c1C (centres undefined)	-5.8	-3.8	6.4	-2.6	0.9	0.9
O=C(O)c1cn(C2CC2)c2cc(N3CCN(S(=O)(=O)c4ccc5c(c4)OCCO5)CC3)c(F)cc2c1=O	-4.6	-2.6	2.2	10.4	0.7	0.9
O=C(C1=C(O)C(=O)N(c2nccs2)C1c1ccccc1)c1cc2ccccc2o1 (centres undefined)	8.3	10.9	-17.2	-24.0	29.0	65.1*
SMILES	CHRM5 antagonist	CHRM4 antagonist	CHRM4 PAM	CHRM5 PAM	M4 ag	CHRM5 agonist
CC(=O)NC(c1ccccc1)c1cc([N+](=O)[O-])c2cccnc2c1O (centres undefined)	-12.8	-4.7	5.7	22.3*	0.8	2.9
CCC1=C(OC(=O)N(CC)CC)N2C(=O)OC(=NCC3CC3)[C@]2(Cc2ccccc2)[C@H]2C1=CC[C@H]1C(=O)NC(=O)[C@H]12	2.1	-13.3	18.3	-4.0	2.7	-1.4
N#C/C(=C\c1ccc(O)cc1)c1nc2ccccc2o1	10.2	14.1	-10.8	-9.4	8.5	9.8
CCc1cccc(CC)c1-n1c(SCC(=O)N2CCCc3ccccc32)nc(O)cc1=O	-7.5	-17.6	21.4	12.0	0.5	4.7
O=C(COc1cccnc1[N+](=O)[O-])Nc1ncc(Cl)cc1Cl	-0.6	-18.0	24.5*	3.7	2.1	3.4
Cc1cccc(Nc2ncccc2C(=O)NCc2cccs2)c1C	19.4	37.7*	18.6	-2.0	6.4	4.1
CC(=O)NC(CCCN1C(=O)c2ccccc2C1=O)c1nnn(C)n1 (centres undefined)	-6.5	0.8	8.0	3.3	1.3	1.4
CN1CCN(C(c2cccc(Cl)c2)c2ccccc2Cl)CC1 (centres undefined)	87.3*	63.8*	-16.2	-18.4	3.2	-4.2
CCOc1ccc2nc(NC(=O)C3CSC4(C)CCC(=O)N34)sc2c1 (centres undefined)	1.4	-13.2	7.1	-4.8	5.7	-1.6
CN(CCO)c1cc(Sc2nc3ccccc3s2)c2nonc2c1[N+](=O)[O-]	21.0	92.5*	-13.5	-13.4	3.9	1.0
CCOC(=O)N1CCN(C(=O)c2ccc3nc(N4CCC(C)CC4)sc3c2)CC1	-2.3	-2.2	15.7*	3.8	2.3	3.4
CCOc1ccc(C(=O)Nc2cc(-c3nc4ccccc4[nH]3)ccc2Cl)cc1[N+](=O)[O-]	38.5*	14.7	-7.5	-14.8	11.6	3.5
O=C(Nc1cccc(Cl)c1)Nc1ccc(Br)cc1F	16.3	25.3	-15.9	-14.1	7.3	0.9
COc1ccc(CNCCc2ccc(Cl)cc2)cc1OCc1ccccc1	17.3	12.5	-10.8	-16.8	20.1	12.0
Cc1ccc(-c2nnc(N3CCOCC3)c3ccccc23)cc1S(N)(=O)=O	-4.5	-7.9	0.8	18.6*	-0.1	4.9
CCN1CCN(CCCNC(=O)CN2C(=O)c3cccnc3Oc3ccc(Cl)cc32)CC1	10.8	-3.5	-6.2	-2.5	-1.1	-5.0
COc1cc(/C=C2\SC(=S)N(NC(=O)c3ccc(O)cc3)C2=O)ccc1O	24.2	26.6*	-22.8	-20.0	93.8*	60.3*

Compound activity: PubChem BioAssay, The Scripps Research Institute Molecular Screening Center
